Test results reported in ChEMBL document CHEMBL1143506, “Antimalarial activity of 2,4,6-trisubstituted pyrimidines” (Bioorg Med Chem Lett, 2005).
In brackets after ≈: the same amount, converted by molar mass.

Each molecule was assayed on Plasmodium falciparum (assay: Minimum inhibitory concentration against schizont maturation of Plasmodium falciparum NF54 ring stage after 40 h).
Assay type: functional
Method in brief: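 P. falciparum NF-54 culture kept in RPMI-1640 with 25 mM HEPES, 1% D-glucose, 0.23% sodium bicarbonate, 10% heat-inactivated human serum. Sorbitol-synchronized rings (~1% parasitaemia, 3% hematocrit). Compounds at 0.25–50 µg/mL in duplicate wells, 37 °C, candle jar, 36–40 h. Giemsa smears scored microscopically; MIC is the lowest concentration blocking full maturation to schizonts. Pyrimethamine served as reference.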

SMILES	MIC [µg/mL]
COc1ccc(OC)c(-c2cc(-c3ccncc3)nc(N3CCOCC3)n2)c1	1 (≈ 2.64 µM)
COc1cccc(-c2cc(-c3ccncc3)nc(N3CCOCC3)n2)c1OC	1 (≈ 2.64 µM)
COc1ccc(-c2cc(-c3ccncc3)nc(N3CCOCC3)n2)c2ccccc12	1 (≈ 2.51 µM)
c1csc(-c2cc(-c3ccncc3)nc(N3CCOCC3)n2)c1	1 (≈ 3.08 µM)
COc1cc(-c2cc(-c3ccncc3)nc(N3CCOCC3)n2)cc(OC)c1OC	10 (≈ 24.5 µM)
COc1cccc(-c2cc(-c3ccncc3)nc(N3CCOCC3)n2)c1	2 (≈ 5.74 µM)
c1ccc(-c2cc(-c3ccncc3)nc(N3CCOCC3)n2)cc1	2 (≈ 6.28 µM)
COc1cc(OC)c(-c2cc(-c3ccncc3)nc(N3CCOCC3)n2)cc1OC	0.5 (≈ 1.22 µM)
Clc1ccc(-c2cc(-c3ccncc3)nc(N3CCOCC3)n2)cc1	10 (≈ 28.3 µM)
CCc1nc(N)nc(N)c1-c1ccc(Cl)cc1 [PYRIMETHAMINE]	10 (≈ 40.2 µM)
Cc1ccc(-c2cc(-c3ccncc3)nc(N3CCOCC3)n2)cc1	10 (≈ 30.1 µM)
CSc1ccc(-c2cc(-c3ccncc3)nc(N3CCOCC3)n2)cc1	10 (≈ 27.4 µM)
COc1cc(OC)cc(-c2cc(-c3ccncc3)nc(N3CCOCC3)n2)c1	2 (≈ 5.28 µM)
COc1ccc(-c2cc(-c3ccncc3)nc(N3CCOCC3)n2)cc1	2 (≈ 5.74 µM)
Cc1ccc(-c2cc(-c3ccncc3)nc(N3CCOCC3)n2)cc1C	1 (≈ 2.89 µM)
O=[N+]([O-])c1cccc(-c2cc(-c3ccncc3)nc(N3CCOCC3)n2)c1	1 (≈ 2.75 µM)
